This is an account of results in ChEMBL document CHEMBL1128288, “7-Azetidinylquinolones as antibacterial agents. 3. Synthesis, properties and structure-activity relationships of the stereoisomers containing a 7-(3-amino-2-methyl-1-azetidinyl) moiety” (J Med Chem, 1995).

What is called ED50 is the midpoint of the dose-response relation. Usually MIC stands for the smallest concentration in the dilution series that meets the test's criterion for growth inhibition.

Holding throughout (type): functional
Test [1] has as its system Pseudomonas aeruginosa. The test can be described thus: In vivo efficacy as ED50 against Pseudomonas aeruginosa HS-116 by oral administration in mice. The settings on record: Pseudomonas aeruginosa, po; read-out: ED50. Put shortly: (§1)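 Mice, 4 groups of 10, infected intraperitoneally with slightly more than the LD100 of the organism. A single oral dose was given immediately after infection, with four doses (one per group) chosen from in vitro activity. Survival was scored after one week. ED50 (total dose, mg/kg, protecting 50%) was interpolated among group survival rates.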

The subject of test [2] is Staphylococcus aureus. Put plainly: In vivo efficacy as ED50 against Staphylococcus aureus HS-93 by oral administration in mice. The settings on record: Staphylococcus aureus, po; read-out: ED50. Put shortly: as §1
Test [3] relates to Escherichia coli. The test can be described thus: In vivo efficacy as ED50 against Escherichia coli HM-42 by oral administration in mice. The settings on record: Escherichia coli, po; read-out: ED50. Put shortly:
as §1

A further test deals with Proteus vulgaris. Put plainly: In vitro antibacterial activity measured as minimum inhibitory concentration was evaluated on proteus vulgaris ATCC 8427 (Pv). The settings on record: Proteus vulgaris, ATCC 8427; read-out: MIC. Put shortly: (§2)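 Serial 2-fold agar dilution in Mueller Hinton medium, run side by side with reference quinolones. Inoculum 10^5 cfu/mL; compound range 0.007–16 µg/mL.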

Test [4] deals with Pseudomonas aeruginosa. Put plainly: In vitro antibacterial activity measured as minimum inhibitory concentration was evaluated on Pseudomonas aeruginosa ATCC 10145 (Pa). The conditions noted are these: Pseudomonas aeruginosa, ATCC 10145; read-out: MIC. The method in brief:
as §2

The next test relates to Enterococcus faecalis. Put plainly: In vitro antibacterial activity measured as minimum inhibitory concentration was evaluated on Streptococcus faecalis ATCC 10541 (Sf). The settings on record: Enterococcus faecalis, ATCC 10541; read-out: MIC. The method in brief: as §2
For test [5], the system named is Escherichia coli. Put plainly: In vitro antibacterial activity measured as minimum inhibitory concentration, was evaluated on Escherichia coli ATCC 23559(Ec). The conditions noted are these: Escherichia coli, ATCC 23559; read-out: MIC. The method in brief: as §2
Another test concerns Bacillus cereus. Put plainly: In vitro antibacterial activity measured as minimum inhibitory concentration was evaluated on Bacillus cereus ATCC 11778 (Bc). The conditions noted are these: Bacillus cereus, ATCC 11778; read-out: MIC. The method in brief: as §2
In another test the test system is Bacillus subtilis. The test can be described thus: In vitro antibacterial activity measured as minimum inhibitory concentration was evaluated on Bacillus subtilis ATCC 6633(Bs). The conditions noted are these: Bacillus subtilis, ATCC 6633; read-out: MIC. The method in brief: as §2
Test [6] deals with Staphylococcus epidermidis. Put plainly: In vitro antibacterial activity measured as minimum inhibitory concentration was evaluated on Staphylococcus epidermidis ATCC 155-1 (Se). The conditions noted are these: Staphylococcus epidermidis, ATCC 155-1; read-out: MIC. The method in brief:
as §2

The test system of the next test is Enterobacter cloacae. Put plainly: In vitro antibacterial activity measured as minimum inhibitory concentration, was evaluated on Enterobacter cloacae ATCC 23355 (Ecl). The settings on record: Enterobacter cloacae, ATCC 23355; read-out: MIC.
A further test deals with Klebsiella pneumoniae. The test can be described thus: In vitro antibacterial activity measured as minimum inhibitory concentration was evaluated on klebsiella pneumoniae ATCC 10031 (Kp). The conditions noted are these: Klebsiella pneumoniae, ATCC 10031; read-out: MIC. Put shortly: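 Serial 2-fold agar dilution in Mueller Hinton medium, run side by side with reference quinolones.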

In test [7] the test system is Staphylococcus aureus. Put plainly: In vitro antibacterial activity measured as minimum inhibitory concentration was evaluated on Staphylococcus aureus ATCC 25178 (Sa). The settings on record: Staphylococcus aureus, ATCC 25178; read-out: MIC. The method in brief:
as §2

The next test relates to Morganella morganii. The test can be described thus: In vitro antibacterial activity measured as minimum inhibitory concentration was evaluated on morganella morganii ATCC 8019 (Mm). The conditions noted are these: Morganella morganii, ATCC 8019; read-out: MIC. Put shortly:
as §2

Converted amounts (≈) assume the structure as drawn.

With `CC1C(N)CN1c1c(F)cc2c(=O)c(C(=O)O)cn(-c3ccc(F)cc3)c2c1F` (stereo unspecified), the values for the ED50 in the test on Pseudomonas aeruginosa [1], with Staphylococcus aureus [2] and in the test with Escherichia coli [3] were 55 mg/kg, 5.7 mg/kg and 2.5 mg/kg, respectively. The MIC with Proteus vulgaris came to 0.5 mg/L (≈ 1.24 µM); with Pseudomonas aeruginosa [4] it was 2 mg/L (≈ 4.96 µM); in the test on Enterococcus faecalis it was 2 mg/L (≈ 4.96 µM); in the test with Escherichia coli [5], 0.12 mg/L (≈ 0.298 µM).

Take `CC1C(N)CN1c1c(F)cc2c(=O)c(C(=O)O)cn(-c3ccc(F)cc3F)c2c1Cl` (stereo unspecified): the minimal inhibitory concentration (MIC) with Bacillus cereus was found to be 0.03 mg/L (≈ 0.0685 µM); in the test with Bacillus subtilis, 0.03 mg/L (≈ 0.0685 µM); with Pseudomonas aeruginosa [4], 0.5 mg/L (≈ 1.14 µM); in [6], 0.06 mg/L (≈ 0.137 µM); in the test with Escherichia coli [5] it was 0.03 mg/L (≈ 0.0685 µM).

On to `CCNCC1(C)CN(c2c(F)cc3c(=O)c(C(=O)O)cn4c3c2OC[C@@H]4C)C1`, for which the MIC amounted to 0.5 mg/L (≈ 1.28 µM) in the test on Bacillus cereus; 0.06 mg/L (≈ 0.154 µM) in the test on Bacillus subtilis; 0.5 mg/L (≈ 1.28 µM) in the test with Enterobacter cloacae; 1 mg/L (≈ 2.57 µM) in the test on Klebsiella pneumoniae; 1 mg/L (≈ 2.57 µM) with Proteus vulgaris; 8 mg/L (≈ 20.5 µM) in the test with Pseudomonas aeruginosa [4]. For the same molecule, the minimum inhibitory concentration (MIC) was 0.5 mg/L (≈ 1.28 µM) with Staphylococcus aureus [7]; 0.25 mg/L (≈ 0.642 µM) in test [6]; 2 mg/L (≈ 5.14 µM) with Enterococcus faecalis; 0.25 mg/L (≈ 0.642 µM) with Escherichia coli [5]; 1 mg/L (≈ 2.57 µM) with Morganella morganii.

As for `CNC1(C)CN(c2c(F)cc3c(=O)c(C(=O)O)cn4c3c2OC[C@@H]4C)C1`, the MIC was 0.12 mg/L (≈ 0.332 µM) with Bacillus cereus; 0.06 mg/L (≈ 0.166 µM) in the test with Bacillus subtilis; 0.06 mg/L (≈ 0.166 µM) in the test on Enterobacter cloacae; 0.015 mg/L (≈ 0.0415 µM) with Klebsiella pneumoniae; 0.5 mg/L (≈ 1.38 µM) in the test on Proteus vulgaris; 1 mg/L (≈ 2.77 µM) with Pseudomonas aeruginosa [4]. Also, the minimum inhibitory concentration (MIC) came to 0.12 mg/L (≈ 0.332 µM) with Staphylococcus aureus [7]; 0.12 mg/L (≈ 0.332 µM) in test [6]; 0.5 mg/L (≈ 1.38 µM) with Enterococcus faecalis; 0.015 mg/L (≈ 0.0415 µM) in the test with Escherichia coli [5]; 0.06 mg/L (≈ 0.166 µM) with Morganella morganii.

In the case of `Cc1c(F)c(N2C[C@H](N)[C@H]2C)nc2c1c(=O)c(C(=O)O)cn2-c1ccc(F)cc1F`, the minimal inhibitory concentration (MIC) was determined as 0.06 mg/L (≈ 0.143 µM) in the test with Bacillus cereus; 0.015 mg/L (≈ 0.0359 µM) in the test on Bacillus subtilis; 0.12 mg/L (≈ 0.287 µM) with Enterobacter cloacae; 0.12 mg/L (≈ 0.287 µM) with Klebsiella pneumoniae; 1 mg/L (≈ 2.39 µM) in the test with Proteus vulgaris; 0.5 mg/L (≈ 1.2 µM) in the test on Pseudomonas aeruginosa [4]. The MIC turned out to be 0.06 mg/L (≈ 0.143 µM) in the test on Staphylococcus aureus [7]; 0.06 mg/L (≈ 0.143 µM) in test [6]; 0.25 mg/L (≈ 0.598 µM) with Enterococcus faecalis; 0.06 mg/L (≈ 0.143 µM) in the test with Escherichia coli [5]; 0.25 mg/L (≈ 0.598 µM) in the test with Morganella morganii.

As for `CCn1cc(C(=O)O)c(=O)c2cc(F)c(N3CC(N)C3C)c(F)c21` (stereo unspecified), the MIC with Bacillus subtilis was 0.06 mg/L (≈ 0.178 µM); in the test with Enterobacter cloacae, 0.06 mg/L (≈ 0.178 µM); in the test with Pseudomonas aeruginosa [4], 1 mg/L (≈ 2.96 µM); with Enterococcus faecalis, 1 mg/L (≈ 2.96 µM); with Escherichia coli [5], 0.06 mg/L (≈ 0.178 µM); in the test with Morganella morganii, 0.06 mg/L (≈ 0.178 µM). Also, the ED50 worked out at 56 mg/kg in the test on Pseudomonas aeruginosa [1], 5.1 mg/kg in the test with Staphylococcus aureus [2] and 4 mg/kg in the test with Escherichia coli [3].

As to `CC1C(N)CN1c1cc2c(cc1F)c(=O)c(C(=O)O)cn2C1CC1` (stereo unspecified), the MIC came out at 0.06 mg/L (≈ 0.181 µM) in the test with Bacillus cereus; 0.03 mg/L (≈ 0.0905 µM) in the test with Bacillus subtilis; 0.03 mg/L (≈ 0.0905 µM) in the test with Enterobacter cloacae; 0.03 mg/L (≈ 0.0905 µM) with Klebsiella pneumoniae; 0.06 mg/L (≈ 0.181 µM) in the test with Proteus vulgaris; 0.015 mg/L (≈ 0.0453 µM) in the test on Escherichia coli [5]. The MIC in the test with Morganella morganii amounted to 0.03 mg/L (≈ 0.0905 µM). Further, the ED50 in the test on Pseudomonas aeruginosa [1] is 108 mg/kg; in the test with Staphylococcus aureus [2] it was 22.3 mg/kg; in the test on Escherichia coli [3], 3.5 mg/kg.

As to `C[C@H]1[C@@H](N)CN1c1c(F)cc2c(=O)c(C(=O)O)cn(C3CC3)c2c1F`, the MIC with Bacillus cereus was found to be 0.25 mg/L (≈ 0.716 µM); in the test with Bacillus subtilis, 0.25 mg/L (≈ 0.716 µM); in the test on Enterobacter cloacae it was 0.25 mg/L (≈ 0.716 µM); in the test with Klebsiella pneumoniae it was 0.25 mg/L (≈ 0.716 µM); in the test with Proteus vulgaris, 1 mg/L (≈ 2.86 µM); in the test on Pseudomonas aeruginosa [4] it was 2 mg/L (≈ 5.73 µM). In addition, the MIC in the test with Staphylococcus aureus [7] is 0.25 mg/L (≈ 0.716 µM); in [6] it was 1 mg/L (≈ 2.86 µM); with Enterococcus faecalis, 2 mg/L (≈ 5.73 µM); with Escherichia coli [5], 0.25 mg/L (≈ 0.716 µM); with Morganella morganii it was 0.25 mg/L (≈ 0.716 µM).

In the case of `C[C@H]1COc2c(N3CC(C)(N(C)C)C3)c(F)cc3c(=O)c(C(=O)O)cn1c23`, the MIC was found to be 0.5 mg/L (≈ 1.33 µM) with Bacillus cereus; 0.06 mg/L (≈ 0.16 µM) in the test on Bacillus subtilis; 0.5 mg/L (≈ 1.33 µM) in the test with Enterobacter cloacae; 0.12 mg/L (≈ 0.32 µM) with Klebsiella pneumoniae; 0.5 mg/L (≈ 1.33 µM) with Proteus vulgaris; 4 mg/L (≈ 10.7 µM) in the test with Pseudomonas aeruginosa [4]. Besides, the MIC was determined as 0.25 mg/L (≈ 0.666 µM) with Staphylococcus aureus [7]; 0.12 mg/L (≈ 0.32 µM) in test [6]; 2 mg/L (≈ 5.33 µM) in the test with Enterococcus faecalis; 0.12 mg/L (≈ 0.32 µM) in the test on Escherichia coli [5]; 0.25 mg/L (≈ 0.666 µM) with Morganella morganii.
